Rows were chosen to be rich in hits. Some 4.9% of all compounds tested hit in one or more screens of this group.
STAT1 blocker = reduces IFN-gamma driven STAT1 reporter signal; NIH 3T3 STAT1-luciferase reporter, luminescence; inhibition, % at 5.5 µM; AID 920; 200,000 compounds, 0.35% hits;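 active = inhibition above a set limit, the mean inhibition across all tested compounds plus 3 SD, cut at about 34% in these data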;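 note: 0% = IFN-gamma with DMSO and 100% = IFN-gamma with 300 µM nifuroxazide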
STAT3 activator = STAT3 signaling activation. U3A cells, IL-6 STAT3-luciferase reporter, luminescence; 100% = signal with IL-6 EC80 alone. activation (% of control), % at 5.6 µM. 190,000 compounds, 0.91% hits;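 active = activation above the screen-wide mean of compound activation plus 3 SD, cut at about 130% in these data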;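 note: 0% = background luminescence of wells with medium and substrate only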
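Test system: Human STAT1-deficient U3A cells with stable STAT3-luciferase reporter | Also added: Interleukin-6, 33 ng/mL | Timing: Compound pre-incubation 1 h before IL-6, then 6 h stimulation at 37 °C | Technique: Luciferase reporter luminescence | Read-out: Percent of IL-6-only median luminescence | Benchmarks: IL-6-only wells as 100% reference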
FLuc inh counter = Photinus pyralis luciferase inhibition counter-screen; P08659; inhibition, % at 10 µM; AID 1006; 200,000 compounds, 1.5% hits; ATPLite firefly luciferase biochemical luminescence, 10 min;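 active = inhibition above about 50% when tested at 10 µM, limit read from the data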
Target sequence (P08659 whole entry, looked up): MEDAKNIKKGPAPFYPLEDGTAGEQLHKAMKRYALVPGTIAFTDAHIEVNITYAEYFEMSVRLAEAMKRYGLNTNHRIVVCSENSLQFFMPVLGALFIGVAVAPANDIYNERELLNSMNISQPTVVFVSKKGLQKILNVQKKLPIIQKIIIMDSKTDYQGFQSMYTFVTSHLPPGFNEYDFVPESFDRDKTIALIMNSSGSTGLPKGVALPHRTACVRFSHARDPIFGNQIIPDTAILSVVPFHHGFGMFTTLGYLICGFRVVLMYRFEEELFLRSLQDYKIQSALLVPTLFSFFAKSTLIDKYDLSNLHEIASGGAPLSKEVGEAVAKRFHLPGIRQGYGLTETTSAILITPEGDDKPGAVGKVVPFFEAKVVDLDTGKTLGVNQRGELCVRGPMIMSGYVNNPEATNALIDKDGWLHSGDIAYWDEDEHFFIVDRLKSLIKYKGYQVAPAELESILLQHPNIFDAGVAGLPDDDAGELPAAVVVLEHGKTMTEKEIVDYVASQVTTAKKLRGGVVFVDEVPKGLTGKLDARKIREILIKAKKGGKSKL
STAT3 inh = reduces IL-6 driven STAT3 reporter signal. U3A cells, IL-6 STAT3-luciferase reporter, luminescence; host cell line lacks STAT1. 190,000 compounds, 0.89% hits. inhibition, % at 5.5 µM. AID 862;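 active = inhibition above the mean inhibition across all screened compounds plus 3 SD, cut at about 44% in these data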;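 note: 0% = DMSO only wells and 100% = 100 µM nifuroxazide control wells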
STAT1 act = increases IFN-gamma driven STAT1 reporter signal | NIH 3T3 STAT1-luciferase reporter, luminescence; 100% = IFN-gamma alone, no compound | activation (% of control), % at 5.5 µM | 200,000 compounds, 2.6% hits;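 active = activation above the screen-wide mean activation plus 3 SD, cut at about 130% in these data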;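 note: raw ratio to IFN-gamma control signal so 100% means no change and 0% no light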
FLuc stim CS = affects firefly luciferase, flagging false hits in luciferase stimulation screens; P08659; ATPlite luciferase biochemical, luminescence, 10 min; 0 = ATP-free wells, 1 = DMSO control; activation factor at 10 µM; 200,000 tested, under 10 active;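 active = luciferase activation factor, scaled between plate controls, of at least 2 with compound at 10 µM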
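Material: Luciferase/luciferin reagent mix; Doses: test compounds dosed from 2 mM stocks in 100% DMSO; Schedule: 10 min incubation after luciferase reagent addition, room temperature; Measured by: luminescence from luciferase reaction; Read-out: luminescence gain marking luciferase activators.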
* = called active by the depositor; . = no result shown.

SMILES	STAT1 blocker	STAT3 activator	FLuc inh counter	STAT3 inh	STAT1 act	FLuc stim CS
NC(=O)c1ccccc1-c1nc(-c2ccccc2)no1	-13	113	7	-8	113	0.9
O=C(/C=C\Nc1ccc2c(c1)OCO2)c1ccccn1	87*	11	95*	103*	21	0
O=c1c2ccccc2nc2sc3ccccc3n12	-45	123	33	-23	141*	0.7
COc1ccc(N=Cc2c(O)c3ccccc3oc2=O)cc1	-44	111	88*	-19	140*	0.1
COc1ccc2oc(=Nc3cc(F)ccc3F)c(C(N)=O)cc2c1	-35	80	-4	26	131*	1
N#Cc1ccc(COn2nnc3ccccc32)cc1	-20	83	-4	21	119	1
CSc1ccc(S(=O)(=O)N(CC(=O)NN=C2CCN(C)CC2)c2ccc(C)cc2)cc1	-1	100	1	2	100	1
O=C(OC1CCN(c2ncc(C(F)(F)F)cc2Cl)CC1)c1ccc(Cl)cc1	-2	104	-6	2	102	1.1
Cc1ccccc1C(=O)Nc1ccc2c(c1)OCO2	-7	69	74*	42	107	0.3
CC(C)(C)c1ccc(OCC(=O)N2CCCCCC2)c(Br)c1	-38	117	0	-11	134*	1
CCC(=O)N1CCc2cc(Br)cc(S(=O)(=O)N(C)c3ccc(OC)cc3OC)c21	8	91	2	18	91	1
CCOC(=O)C1=NOC(C(=O)NN(C)c2ncc(C(F)(F)F)cc2Cl)C1 (stereo not drawn)	2	105	-3	-6	97	1
CCNc1nc(NCC)nc(Oc2ccc(OCc3ccccc3)nn2)n1	18	89	-5	17	82	1
COC(=O)c1cc(C(=O)c2ccc(C(C)(C)C)cc2)c[nH]1	-24	107	7	-2	120	0.9
CCOC(=O)c1ccc(-c2ccc(CO)o2)cc1	-32	98	38	10	129*	0.6
CCCNC(=O)NC(=O)CSc1nncs1	7	95	-2	11	95	1
Cc1ccc(-c2c(C)sc(=NC(=O)c3ccco3)n2C)cc1	-32	76	86*	31	129*	0.1
COc1cc(NC(=O)Cc2cccs2)c(C(=O)O)cc1OC	-1	102	-4	3	100	1
Cc1ccc(OCC(=O)Nc2cc(C(=O)O)cc(C(=O)O)c2)cc1C	-8	97	-5	7	107	1.1
Cc1sc(NC(=O)C2CCCCC2C(=O)O)c(C(N)=O)c1-c1ccccc1 (stereo not drawn)	-37	98	55*	12	127	0.5
Cc1ccc(OCCn2cnc(Cl)c2Cl)cc1	-8	80	-9	25	105	1.1
O=C(O)Cc1sc(Nc2ccccc2)nc1-c1ccc(Cl)cc1	-23	99	-3	2	120	1
Cc1ccc(OCC(=O)N2CCCCC2)c(Br)c1	-21	109	0	-7	119	1
CCn1cc(C(=O)OCC(=O)NCc2ccccc2Cl)c(=O)c2ccc(C)nc21	5	110	-2	-3	95	1
Cc1cccc(NC(=O)c2ccc(N3CCOCC3)c([N+](=O)[O-])c2)n1	-22	99	12	6	117	0.9
SMILES	STAT1 blocker	STAT3 activator	FLuc inh counter	STAT3 inh	STAT1 act	FLuc stim CS
Cc1ccc(C(=O)Oc2oc(-c3ccco3)nc2C=Nc2ccccc2)cc1	-43	99	0	5	139*	1
O=C(CCCOc1ccccc1)N1CCN(c2ccccn2)CC1	-26	98	1	5	129*	1
C=C(C)C1CC=C(C)/C(=N/NC(=O)c2cccs2)C1 (stereo not drawn)	-33	101	43	-3	129*	0.6
Cc1ccc(C2CC(C(F)(F)F)n3nc(C(=O)NCc4c(C)nn(C)c4C)c(Cl)c3N2)cc1 (stereo not drawn)	59*	55	-8	60*	46	1.1
CCc1nnc(NC(=O)c2ccc3c(c2)C(=O)N(C(C)(C)C)C3=O)s1	-19	95	69*	10	117	0.3
CCOC(=O)/C=C(\C)N1N=C(c2ccccc2)CC1c1ccccc1 (stereo not drawn)	-46	125	9	-14	142*	0.9
O=[N+]([O-])c1nn(-c2ccc3c(c2)OCCO3)n(O)c1=NCc1ccc(F)cc1Cl	-48	88	10	22	142*	0.9
Cc1nn(C(=O)CNC(=O)c2ccccc2)c(C)c1C	-15	87	8	24	113	0.9
CCOc1ccc(-c2nnc(-c3ccco3)o2)cc1OCC	-27	107	-1	1	125	1
CCOc1cccc2c1OC(c1cc(OC)c(OC)c(OC)c1)N1N=C(c3ccc(C)o3)CC21 (stereo not drawn)	12	104	52*	-3	89	0.5
Cc1ccccc1-c1nc2cc(N)ccc2o1	-45	88	55*	20	141*	0.4
Nc1ncnc2c1ncn2CCN1CCCCC1	4	100	-4	1	97	1
COc1ccccc1C(=O)Nc1ccc2c(c1)OCO2	-35	124	31	-19	132*	0.7
COc1ccc(Nc2nc(C(F)(F)F)nc(C)c2C#N)cc1	4	101	42	-3	97	0.6
COc1cc(OC)cc(-c2nc3ccccc3c(=O)o2)c1	0	101	8	2	100	0.9
CC1CCc2nc(NC(=O)C3COc4ccccc4O3)sc2C1 (stereo not drawn)	49*	28	49	91*	55	0.5
O=C(COC(=O)c1cccnc1Cl)Nc1ccc2c(c1)OCCO2	-28	105	31	-4	124	0.7
Cc1ccc(C2CC(c3ccco3)n3ncnc3N2)cc1 (stereo not drawn)	7	99	-3	6	93	1
COc1c(C)cc(Br)cc1C(=O)Nc1ccc(S(N)(=O)=O)cc1	-6	102	-5	2	104	1.1
Cn1c(COc2ccccc2)nnc1SCCSc1nnc(COc2ccccc2)n1C	16	103	-4	4	86	1
O=S(=O)(NC1c2cccc3cccc(c23)C1N1CCN(CCO)CC1)c1ccccc1 (stereo not drawn)	-1	134*	-5	-30	101	1.1
COC(=O)c1c(-c2ccccc2)csc1NC1=NS(=O)(=O)c2ccccc21	-40	122	65*	-26	136*	0.3
Nc1n[nH]c(=S)n1/N=C1/C(=O)Nc2ccccc21	-5	129	70*	-34	103	0.3
Cc1ccc(C(=O)Nc2ccc3c(c2)OCO3)o1	-24	127	40	-30	122	0.6
CN(C)c1ccc(/C=N/NC(=O)c2nonc2N)cc1[N+](=O)[O-]	-38	109	16	-8	133*	0.8
CN1CCCC(C#CC(O)(c2ccccc2)c2ccccc2)C1 (stereo not drawn)	-12	100	-3	6	111	1
Nc1ccc(Oc2cccc(Oc3ccc(N)cc3)c2)cc1	39*	60	-1	51*	63	1
O=C(CN1C(=O)NC2(CCCCC2)C1=O)Nc1ccc2c(c1)CCC2	-22	134*	-7	-34	118	1.1
CCn1c(C)nc2cc(C(=O)NNC(=S)NC(=O)c3ccccc3)ccc21	-5	102	3	0	104	1
Oc1ccc(-c2csc(Nc3ncccn3)n2)cc1O	-36	83	53*	23	133*	0.5

Screening data (PubChem)
